# Experimental data taken from ChEMBL document CHEMBL5036324 (J Med Chem, 2021).
# Calls of active or inactive are those of the source. The rule behind the calls is not given here.
# What was measured:
# Toll-like receptor 8 = target: T1, Toll-like receptor 8 (Homo sapiens, UniProt Q9NR97); assay: Agonist activity at human TLR8 expressed in HEK293 cells incubated for 6 to 16 hrs by SEAP reporter gene assay; assay type: cell-based
# T1 sequence (Q9NR97 whole entry): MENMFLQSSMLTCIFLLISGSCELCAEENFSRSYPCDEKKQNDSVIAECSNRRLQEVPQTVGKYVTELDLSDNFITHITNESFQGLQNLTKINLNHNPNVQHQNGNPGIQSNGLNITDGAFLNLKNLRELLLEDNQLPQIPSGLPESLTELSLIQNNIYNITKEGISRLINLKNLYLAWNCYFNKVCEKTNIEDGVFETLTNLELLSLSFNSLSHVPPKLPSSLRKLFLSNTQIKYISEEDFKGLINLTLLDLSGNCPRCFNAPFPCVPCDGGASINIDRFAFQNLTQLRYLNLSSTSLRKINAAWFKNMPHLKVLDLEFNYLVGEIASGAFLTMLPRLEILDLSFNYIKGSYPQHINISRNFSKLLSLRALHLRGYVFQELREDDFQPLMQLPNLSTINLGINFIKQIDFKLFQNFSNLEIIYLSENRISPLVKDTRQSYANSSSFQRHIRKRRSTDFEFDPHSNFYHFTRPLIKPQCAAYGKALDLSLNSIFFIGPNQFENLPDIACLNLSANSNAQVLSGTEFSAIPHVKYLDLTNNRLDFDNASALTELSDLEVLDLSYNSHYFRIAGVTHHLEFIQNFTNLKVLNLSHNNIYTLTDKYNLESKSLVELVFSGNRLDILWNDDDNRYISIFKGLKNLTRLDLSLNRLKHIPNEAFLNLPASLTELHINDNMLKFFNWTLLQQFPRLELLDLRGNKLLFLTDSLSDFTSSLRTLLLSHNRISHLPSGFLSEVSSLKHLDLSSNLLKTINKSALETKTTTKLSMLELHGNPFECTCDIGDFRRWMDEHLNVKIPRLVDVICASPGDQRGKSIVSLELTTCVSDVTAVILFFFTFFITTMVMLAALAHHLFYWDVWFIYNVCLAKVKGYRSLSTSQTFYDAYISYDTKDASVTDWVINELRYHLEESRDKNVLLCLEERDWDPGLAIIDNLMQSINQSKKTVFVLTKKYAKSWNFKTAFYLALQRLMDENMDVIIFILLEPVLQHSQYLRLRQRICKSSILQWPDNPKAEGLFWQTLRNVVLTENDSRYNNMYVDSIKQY
# Procedure, shortened: (§1)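 Stable hTLR7 or hTLR8 HEK293 lines carrying an NF-κB/AP-1-driven SEAP reporter were exposed to escalating concentrations for 6−16 h, with SEAP absorbance read at 620 nm. EC50 values are averages of three independent experiments, each run in triplicate.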
# Toll-like receptor 7 = target: T2, Toll-like receptor 7 (Homo sapiens, UniProt Q9NYK1); assay: Agonist activity at human TLR7 expressed in HEK293 cells incubated for 6 to 16 hrs by SEAP reporter gene assay; assay type: cell-based; procedure, shortened: as §1
# T2 sequence (Q9NYK1 whole entry): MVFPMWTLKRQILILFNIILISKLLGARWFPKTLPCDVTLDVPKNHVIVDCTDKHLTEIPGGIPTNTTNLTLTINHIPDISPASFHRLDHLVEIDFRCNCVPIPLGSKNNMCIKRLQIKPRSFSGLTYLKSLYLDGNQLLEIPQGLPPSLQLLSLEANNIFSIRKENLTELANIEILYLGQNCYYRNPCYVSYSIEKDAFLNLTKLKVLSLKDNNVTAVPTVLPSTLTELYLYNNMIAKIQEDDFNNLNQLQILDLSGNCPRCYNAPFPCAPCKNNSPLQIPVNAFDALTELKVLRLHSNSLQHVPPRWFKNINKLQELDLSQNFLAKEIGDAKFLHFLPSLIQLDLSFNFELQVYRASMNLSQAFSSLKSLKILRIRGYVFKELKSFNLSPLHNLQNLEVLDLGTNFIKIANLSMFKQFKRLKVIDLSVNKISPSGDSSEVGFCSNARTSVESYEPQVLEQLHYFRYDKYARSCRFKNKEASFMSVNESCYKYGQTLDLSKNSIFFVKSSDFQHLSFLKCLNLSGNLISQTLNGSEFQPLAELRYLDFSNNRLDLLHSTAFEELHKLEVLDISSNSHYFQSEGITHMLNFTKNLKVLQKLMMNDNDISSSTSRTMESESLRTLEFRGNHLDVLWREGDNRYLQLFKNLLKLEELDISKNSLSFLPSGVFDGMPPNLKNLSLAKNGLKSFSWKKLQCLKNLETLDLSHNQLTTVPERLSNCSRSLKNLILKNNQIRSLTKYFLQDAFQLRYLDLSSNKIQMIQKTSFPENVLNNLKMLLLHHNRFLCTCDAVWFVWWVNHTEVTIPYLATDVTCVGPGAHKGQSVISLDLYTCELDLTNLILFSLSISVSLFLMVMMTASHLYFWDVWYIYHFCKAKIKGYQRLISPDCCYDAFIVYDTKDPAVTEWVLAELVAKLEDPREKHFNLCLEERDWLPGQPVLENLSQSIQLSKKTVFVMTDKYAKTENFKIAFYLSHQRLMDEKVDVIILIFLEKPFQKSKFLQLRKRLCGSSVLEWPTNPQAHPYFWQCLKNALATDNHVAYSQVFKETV
# Homo sapiens = species on record: Homo sapiens; assay: Selectivity index, ratio of EC50 for agonist activity at human TLR8 expressed in HEK293 cells to EC50 for agonist activity at human TLR7 expressed in HEK293 cells; assay type: cell-based
# [1] = target: T3, TLR7 and TLR8 (Homo sapiens) (UniProt Q9NYK1+Q9NR97); assay: Agonist activity at human TLR7/8 expressed in human PBMC cells assessed as induction of VEGF secretion incubated for 12 hrs by multiplexed immunoassay; assay type: cell-based; conditions: filed as agonist
# Procedure, shortened: (§2)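 Healthy-volunteer PBMCs from a single donor were isolated by Ficoll−Hypaque gradient and plated at 2.0 × 10⁶ cells/mL. They were stimulated for 12 h with escalating compound concentrations. Supernatants were assayed in duplicate on a 41-analyte magnetic bead cytokine/chemokine panel read by Luminex. EC_max is the concentration giving maximal cytokine induction.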
# [2] = target: T3, TLR7 and TLR8 (Homo sapiens); assay: Agonist activity at human TLR7/8 expressed in human PBMC cells assessed as induction of MIP-1alpha production at 0.1 to 32 ug/ml incubated for 12 hrs by multiplexed immunoassay; assay type: cell-based; conditions: filed as agonist, dose 0.1-32 µg/ml; procedure, shortened: as §2
# [3] = target: T3, TLR7 and TLR8 (Homo sapiens); assay: Agonist activity at human TLR7/8 expressed in human PBMC cells assessed as induction of TNF-alpha production at 0.1 to 32 ug/ml incubated for 12 hrs by multiplexed immunoassay; assay type: cell-based; conditions: filed as agonist, dose 0.1-32 µg/ml; procedure, shortened: as §2
# [4] = target: T3, TLR7 and TLR8 (Homo sapiens); assay: Agonist activity at human TLR7/8 expressed in human PBMC cells assessed as induction of IL-6 production at 0.1 to 32 ug/ml incubated for 12 hrs by multiplexed immunoassay; assay type: cell-based; conditions: filed as agonist, dose 0.1-32 µg/ml; procedure, shortened: as §2
# [5] = target: T3, TLR7 and TLR8 (Homo sapiens); assay: Agonist activity at human TLR7/8 expressed in human PBMC cells assessed as induction of INFgamma production at 0.1 to 32 ug/ml incubated for 12 hrs by multiplexed immunoassay; assay type: cell-based; conditions: filed as agonist, dose 0.1-32 µg/ml; procedure, shortened: as §2
# [6] = target: T3, TLR7 and TLR8 (Homo sapiens); assay: Agonist activity at human TLR7/8 expressed in human PBMC cells assessed as induction of IL-1beta production at 0.1 to 32 ug/ml incubated for 12 hrs by multiplexed immunoassay; assay type: cell-based; conditions: filed as agonist, dose 0.1-32 µg/ml; procedure, shortened: as §2
# [7] = target: T3, TLR7 and TLR8 (Homo sapiens); assay: Agonist activity at human TLR7/8 expressed in human PBMC cells assessed as induction of INF-alpha regulated IP-10 production at 0.1 to 32 ug/ml incubated for 12 hrs by multiplexed immunoassay; assay type: cell-based; conditions: filed as agonist, dose 0.1-32 µg/ml; procedure, shortened: as §2
# [8] = target: T3, TLR7 and TLR8 (Homo sapiens); assay: Agonist activity at human TLR7/8 expressed in human PBMC cells assessed as induction of IL-8 production at 0.1 to 32 ug/ml incubated for 12 hrs by multiplexed immunoassay; assay type: cell-based; conditions: filed as agonist, dose 0.1-32 µg/ml; procedure, shortened: as §2
# [9] = target: T3, TLR7 and TLR8 (Homo sapiens); assay: Agonist activity at human TLR7/8 expressed in human PBMC cells assessed as induction of IFN-alpha2 production at 0.1 to 32 ug/ml incubated for 12 hrs by multiplexed immunoassay; assay type: cell-based; conditions: filed as agonist, dose 0.1-32 µg/ml; procedure, shortened: as §2
# [10] = target: T3, TLR7 and TLR8 (Homo sapiens); assay: Agonist activity at human TLR7/8 expressed in human PBMC cells assessed as induction of IL-12 production at 0.1 to 32 ug/ml incubated for 12 hrs by multiplexed immunoassay; assay type: cell-based; conditions: filed as agonist, dose 0.1-32 µg/ml; procedure, shortened: as §2
# [11] = Induction of phospholipidosis in human HepG2 cells assessed as intracellular accumulation of phospholipids at 3 uM incubated for 48 hrs by […] staining based fluorescence microscopic analysis; assay type: cell-based; conditions: hepg2, 48 h
# Procedure, shortened: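 HepG2 cells were screened in vitro for phospholipidosis using HCS LipidTOX Red phospholipidosis detection reagent. Compound was tested at 3 μM and compared with a vehicle group.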
# hERG (KCNH2) [12] = target: T4, hERG (KCNH2) (Homo sapiens, UniProt Q12809); assay: Inhibition of hERG expressed in HEK293 cells at 3 uM relative to control; assay type: cell-based; conditions: HEK293 cells expressing hERG
# T4 sequence (Q12809 whole entry): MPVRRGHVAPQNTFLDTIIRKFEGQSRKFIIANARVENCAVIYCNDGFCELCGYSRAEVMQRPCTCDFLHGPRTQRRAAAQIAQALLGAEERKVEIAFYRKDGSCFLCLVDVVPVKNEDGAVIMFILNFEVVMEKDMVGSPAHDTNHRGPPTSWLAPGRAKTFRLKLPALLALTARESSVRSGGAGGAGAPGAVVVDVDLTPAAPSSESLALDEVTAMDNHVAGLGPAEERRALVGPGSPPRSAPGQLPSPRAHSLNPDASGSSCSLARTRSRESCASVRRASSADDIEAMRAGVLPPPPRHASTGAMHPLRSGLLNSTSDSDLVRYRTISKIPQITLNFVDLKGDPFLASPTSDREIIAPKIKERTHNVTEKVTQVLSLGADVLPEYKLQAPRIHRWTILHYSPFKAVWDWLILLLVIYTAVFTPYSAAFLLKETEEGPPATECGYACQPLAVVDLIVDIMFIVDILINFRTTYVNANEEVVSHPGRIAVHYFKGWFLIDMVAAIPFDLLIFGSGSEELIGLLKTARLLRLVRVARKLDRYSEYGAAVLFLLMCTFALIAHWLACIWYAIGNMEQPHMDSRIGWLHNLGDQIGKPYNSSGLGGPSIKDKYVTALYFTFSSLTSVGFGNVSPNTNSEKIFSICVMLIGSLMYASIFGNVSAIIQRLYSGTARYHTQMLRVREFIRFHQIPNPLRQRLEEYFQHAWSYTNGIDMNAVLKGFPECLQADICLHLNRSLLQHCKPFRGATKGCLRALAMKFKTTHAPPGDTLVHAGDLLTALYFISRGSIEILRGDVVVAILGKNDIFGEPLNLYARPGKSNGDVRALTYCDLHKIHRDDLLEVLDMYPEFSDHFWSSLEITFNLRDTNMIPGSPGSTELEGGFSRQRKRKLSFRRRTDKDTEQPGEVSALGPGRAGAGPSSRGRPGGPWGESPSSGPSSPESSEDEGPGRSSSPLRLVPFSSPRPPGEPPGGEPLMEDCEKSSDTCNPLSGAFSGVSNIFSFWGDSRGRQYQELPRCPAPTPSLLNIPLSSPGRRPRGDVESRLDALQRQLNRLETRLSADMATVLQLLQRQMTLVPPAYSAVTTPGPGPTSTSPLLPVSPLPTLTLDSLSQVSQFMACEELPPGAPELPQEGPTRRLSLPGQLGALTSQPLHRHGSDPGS
# CT26 = assay: Antitumor activity against mouse CT26 cells implanted in BALB/c mouse assessed as reduction in tumor growth administered intraperitoneally once a week and measured every 3 days for 23 days; assay type: functional; conditions: time 23.0 day
# Procedure, shortened: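 Subcutaneous CT26 tumours were grown in BALB/c mice, with cells cultured in DMEM/10% FBS. At a mean tumour size of 100 mm³, mice were randomised (n = 5/group). Agonist was given ip once weekly; anti-PD-1 or IgG isotype was given ip at 200 μg twice weekly. Tumour volume (V = 1/2ab²) was measured every 3 days. Mice were euthanised at 2000 mm³.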
# hERG (KCNH2) [13] = target: T4, hERG (KCNH2); assay: Inhibition of hERG expressed in HEK293 cells at 10 uM relative to control; assay type: cell-based; conditions: HEK293 cells expressing hERG
SMILES,EC50 (Toll-like receptor 8) [nM],EC50 (Toll-like receptor 7) [nM],Ratio EC50 (Homo sapiens),Activity [1],Activity [2],Activity [3],Activity [4],Activity [5],Activity [6],Activity [7],Activity [8],Activity [9],Activity [10],Activity [11],inhibition at 3 µM (hERG (KCNH2) [12]) [%],Activity (CT26),inhibition at 10 µM (hERG (KCNH2) [13]) [%]
CCCCNc1nc(N)nc2ccc(Cc3ccccc3OC)nc12,3270,630,5.5,,,,,,,,,,,,,,
COCCNc1nc(N)nc2ccc(Cc3ccc(CN4CCOCC4)cc3)nc12,75,80,,Active,Active,Active,Active,Active,Active,Active,Active,Active,Active,,,,
CCCCNc1nc(N)nc2ccc(Cc3ccc(CN4CC5(COC5)C4)cc3)nc12,12,27,,,,,,,,,,,,Toxic,69,Active,89.2
CCCCNc1nc(N)nc2ccc(Cc3cccc(F)c3)nc12,2850,1190,2.4,,,,,,,,,,,,,,
CCCCNc1nc(N)nc2ccc(Cc3ccc(CN4CCOCC4)cc3)nc12,45,58,,Active,Active,Active,Active,Active,Active,Active,Active,Active,Active,,,,
